# Hits are enriched below; roughly 1.9% of the tested compounds scored in any of these assays.
# p47phox inh = p47phox (human) inhibition. p47phox/p22phox peptide binding, fluorescence polarization, 2 h. inhibition, % at 24.7 µM. 0.53% of 220,000 active. P14598. AID 1274;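 active means inhibition above about 30%, limit read from the data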;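 further: 0% = p47phox with labelled peptide and 100% = labelled peptide alone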
# pCIP destab = compounds decreasing mouse p/CIP protein stability | Q05BA5 | F442A p/CIP-EGFP cells, EGFP fluorescence, 16 h | decrease of EGFP signal, % at 10 µM | 0.01% of 290,000 active;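 active means EGFP signal decrease of at least 30% at 10 µM or well 3 SD below plate mean, unless failing retest; inactive means the rest, including hits failing retest or dose response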
# RAM inhibit = blocks the yeast RAM network | S. cerevisiae dse1pr::URA3 reporter, 5-FOA growth OD615, 2 d; analog-sensitive cbk1-as2 kinase mutant strain | inhibition, % at 50 µM | 1.8% of 190,000 active;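 active means inhibition above a set limit, 3 SD over mean compound inhibition, cut at about 8.4% in these data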;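 further: 0% = DMSO-only wells with no growth and 100% = 10 µM 1-NA-PP1 full growth; inhibition rescues growth on 5-FOA so higher OD means more RAM inhibition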
# Dynein transport = dynein cargo transport inhibition; 3617.4 mouse cells, GR-EGFP nuclear translocation imaging; test concentration mostly 20 µM; stimulated with dexamethasone, 1 µM; stronger effect = lower value; z-score, hits read low; 0.47% of 220,000 active; AID 1381;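 active means plate z-score of nuclear minus cytoplasmic receptor signal below a set negative limit, without overly bright fluorescence or cell loss, cut at about -3.5 in these data, passing the limit was not always enough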;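 further: z-score of nuclear minus cytoplasmic ring GR-EGFP intensity difference per well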
#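 medium = tetracycline-free induction medium containing charcoal-stripped FBS | probe or stimulus = dexamethasone, 1.0 µM final | timing = 48 h induction, then 1 h compound, then 30 min agonist, 37 °C | detection = automated 10x imaging of fixed Hoechst-stained cells | read-out basis = nuclear versus cytoplasmic GR-EGFP signal, averaged per well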
# Dynein confirm = dynein cargo transport inhibition, confirmation. shares compounds with Dynein transport. 3617.4 GR-EGFP nuclear translocation imaging, dexamethasone-induced. calls only at 20 µM. 69% of 1,000 active. AID 463116;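 active means inhibition of receptor movement into the nucleus at or above a set limit in both runs, with normal cell brightness and cell count; inconclusive means limit reached in only one run, brightness and count normal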;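 further: dexamethasone at 1 µM final in well for 30 min; nuclear minus cytoplasmic GR-EGFP mean intensity difference in channel 2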
# * marks the source's active call; other numbers are inactive results; i = inactive; ? = inconclusive; nt = not tested or not shown; + = active, no number.
SMILES,p47phox inh,pCIP destab,RAM inhibit,Dynein transport,Dynein confirm
O=C(CCl)N(CCCNC(=O)C(F)(F)F)c1ccc([N+](=O)[O-])cc1,-4.5,-7.6,nt,-4.96*,+
CC(C)NC(=O)c1sc2nc(-c3cccs3)cc(-c3cccs3)c2c1N,-17.9,12.6,4.2,0.224,nt
CCOC(=O)c1cnn(-c2nc(-c3ccccc3F)cs2)c1C(F)(F)F,-10.6,4.5,-0.3,-0.205,nt
COc1ccc(C2=CC(=O)N(Nc3ccccc3)C2=O)cc1,-13.9,-18.3,1.2,-5.11*,+
COc1ccc(NC(=O)Cn2nnc(-c3ccccc3NC(=O)c3cccs3)n2)cc1,-18.4,1.1,4.8,1.05,nt
CC(=O)c1ccc(NC(=O)CC23CC4CC(C2)CC(n2nnc(C)n2)(C4)C3)cc1,-3.2,-7.3,0.8,-0.264,nt
Cc1nn(C)c(C)c1CCC(=O)O,1.6,-16.1,1.2,1.78,nt
O=C(CCCN1Cc2ccccc2C1)c1ccc(F)cc1,-9.3,-12.9,0.7,0.322,nt
COC(=O)/C(=C\Nc1ccc(Cl)c2ccccc12)c1ncc(C(F)(F)F)cc1Cl,-3.5,0.8,2.5,-0.495,nt
CCC(=O)Nc1ccc(C(=O)Cn2ncc(Cl)c(Cl)c2=O)cc1,-3.3,-19.8,nt,-4.43*,+
Cc1ccc(NC(=O)CCl)cc1S(=O)(=O)N1CCCCCC1,1.1,-16.6,0.9,-4.14*,+
O=C(O)c1cccc(N/N=C/c2sc(N3CCOCC3)nc2-c2ccccc2)c1,1.2,-3.7,0.9,0.265,nt
O=C(/C=C/Sc1ccccc1)c1ccccc1,3.9,1.8,0.3,-3.59*,+
COC(=O)[C@@]1(Cc2ccccc2)[C@@H]2C(=CC(=O)[C@H]2CC(=O)C(=O)N(C)C)CN1C(=O)c1ccccc1,-10.4,-4.6,0.5,-5.16*,+
O=C(O)c1ccc2c(c1)C(=O)N(c1ccc(OCc3ccccc3)cc1)C2=O,nt,-18.5,nt,nt,nt
CC(=O)Nc1cc2c3c(c1)CCC(=O)N3CCC2,nt,4.9,nt,nt,nt
O=C(/C=C\c1ccccc1OC(=O)c1ccccc1F)c1cc2ccccc2o1,-14.9,-10.8,8.0,-4.69*,+
COc1ccc(CC(=O)n2[nH]c(=O)ccc2=O)cc1OC,11.8,-12.6,nt,-3.64*,i
COc1ccc(C(=O)C(CN2CCOCC2)c2ccccc2)cc1F (stereo not drawn),0.6,-0.1,1.7,-3.99*,+
CC1OC(OC2C(OC3C(O[C@H]4CC[C@]5(C)C6C=C[C@]78OC[C@@]9(CC[C@@H](C)[C@H](C)C97)[C@H](O)C[C@@]8(C)[C@]6(C)CC[C@H]5C4(C)C)OC(C)C(O)C3O)OC(CO)C(O)C2O)C(O)C(O)C1O (stereo partly drawn),7.3,-10.8,nt,-3.86*,i
CCOc1cc(CNCCCN2CCOCC2)cc(Br)c1OCc1ccccc1Cl,-21.2,-8.0,0.2,-5.12*,i
Cn1nnnc1SC1CC(=O)N(c2ccccc2)C1=O (stereo not drawn),-6.5,-3.1,1.5,-4.6*,+
O=C(c1ccc(S(=O)(=O)Cc2cc(F)ccc2F)c([N+](=O)[O-])c1)N1CCCCC1,-8.1,1.8,8.2,-0.284,nt
COc1ccc(-n2nc(C(=O)c3cccs3)cc(-c3nc4ccccc4[nH]3)c2=N)cc1,24.6,-26.0,0.2,-5.95,i
CCOC(=O)/C(=C/C=C1\Sc2cc(C)c(C)cc2N1CC)C(C)=O,11.3,-733.1,-1.7,-3.8,i
SMILES,p47phox inh,pCIP destab,RAM inhibit,Dynein transport,Dynein confirm
CN(C)c1ccc(/C=C(\C#N)C(=O)Nc2nc3c(s2)CCN(Cc2ccccc2)C3)cc1,-142.9,-552.0,1.4,-0.72,nt
CC(C)N1C/C(=C/c2ccsc2)C(=O)/C(=C/c2ccsc2)C1,-11.0,0.7,0.5,-3.84*,+
COc1ccc(N=CC2=C(Nc3ccc(OC)cc3)c3c(C)nn(-c4ccccn4)c3CC2)cc1,nt,nt,nt,-4.3,i
CC(C)CC(=O)Nc1nnc(SCC(=O)NC2CCCCC2)s1,nt,-7.0,nt,nt,nt
O=C(O)/C=C/c1cn(-c2ccccc2)nc1-c1cc2ccccc2o1,-19.9,-11.5,nt,0.476,nt
CC(C)c1onc(C(=O)N2CCN(C(c3ccccc3)c3ccccc3)CC2)c1[N+](=O)[O-],-2.2,9.2,0.9,1.48,nt
CC(C)[C@H](NC(=O)N1CC(=O)Nc2ccccc21)C(=O)N1CCC[C@@H]1C(=O)O,nt,7.7,nt,nt,nt
CCC(=O)OCCNc1cc(Sc2nc3ccccc3[nH]2)c2nonc2c1[N+](=O)[O-],-5.9,-1.9,3.1,-4.87*,i
COc1ccc(NC(=O)CC2Sc3ncnn3C2=O)cc1 (stereo not drawn),-12.3,-3.1,1.8,-4.05*,i

# High-throughput results (PubChem)
